Assay results published in ChEMBL document CHEMBL4387704, “Design, synthesis and biological evaluation of novel isoindolinone derivatives as potent histone deacetylase inhibitors” (Eur J Med Chem, 2019).
The source made the active and inactive calls. The calls are words filed in the database; no cut-off is given here.

Key:
Histone deacetylase 3 = Histone deacetylase 3 (Homo sapiens, UniProt O15379); assay: Inhibition of HDAC3 (unknown origin) using Fluor de Lys substrate by fluorescence assay relative to control
Chain of Histone deacetylase 3 (O15379 whole entry, canonical isoform): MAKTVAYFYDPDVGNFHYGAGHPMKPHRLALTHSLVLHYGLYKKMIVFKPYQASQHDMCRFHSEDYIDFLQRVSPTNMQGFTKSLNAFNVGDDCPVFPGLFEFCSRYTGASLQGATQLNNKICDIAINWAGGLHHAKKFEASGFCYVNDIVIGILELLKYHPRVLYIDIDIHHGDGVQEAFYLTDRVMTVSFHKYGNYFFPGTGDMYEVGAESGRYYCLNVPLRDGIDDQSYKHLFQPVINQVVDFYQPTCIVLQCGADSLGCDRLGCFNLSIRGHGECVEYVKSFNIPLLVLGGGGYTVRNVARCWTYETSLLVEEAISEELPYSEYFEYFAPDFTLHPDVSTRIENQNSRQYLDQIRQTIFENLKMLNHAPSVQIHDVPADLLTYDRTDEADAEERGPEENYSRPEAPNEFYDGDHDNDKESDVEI
Outline: (§1)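 Recombinant HDAC isoform assays run by a contract lab. Compounds in DMSO, 10-dose IC50 mode, 3-fold serial dilution from 50 μM. Duplicate runs; IC50 from curve fitting.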

[1] = target: Histone deacetylase 9 (Homo sapiens) (UniProt Q9UKV0); assay: Inhibition of HDAC9 (unknown origin) using Fluor de Lys substrate by fluorescence assay relative to control; outline: as §1
Chain of Histone deacetylase 9 (Homo sapiens) (Q9UKV0 whole entry): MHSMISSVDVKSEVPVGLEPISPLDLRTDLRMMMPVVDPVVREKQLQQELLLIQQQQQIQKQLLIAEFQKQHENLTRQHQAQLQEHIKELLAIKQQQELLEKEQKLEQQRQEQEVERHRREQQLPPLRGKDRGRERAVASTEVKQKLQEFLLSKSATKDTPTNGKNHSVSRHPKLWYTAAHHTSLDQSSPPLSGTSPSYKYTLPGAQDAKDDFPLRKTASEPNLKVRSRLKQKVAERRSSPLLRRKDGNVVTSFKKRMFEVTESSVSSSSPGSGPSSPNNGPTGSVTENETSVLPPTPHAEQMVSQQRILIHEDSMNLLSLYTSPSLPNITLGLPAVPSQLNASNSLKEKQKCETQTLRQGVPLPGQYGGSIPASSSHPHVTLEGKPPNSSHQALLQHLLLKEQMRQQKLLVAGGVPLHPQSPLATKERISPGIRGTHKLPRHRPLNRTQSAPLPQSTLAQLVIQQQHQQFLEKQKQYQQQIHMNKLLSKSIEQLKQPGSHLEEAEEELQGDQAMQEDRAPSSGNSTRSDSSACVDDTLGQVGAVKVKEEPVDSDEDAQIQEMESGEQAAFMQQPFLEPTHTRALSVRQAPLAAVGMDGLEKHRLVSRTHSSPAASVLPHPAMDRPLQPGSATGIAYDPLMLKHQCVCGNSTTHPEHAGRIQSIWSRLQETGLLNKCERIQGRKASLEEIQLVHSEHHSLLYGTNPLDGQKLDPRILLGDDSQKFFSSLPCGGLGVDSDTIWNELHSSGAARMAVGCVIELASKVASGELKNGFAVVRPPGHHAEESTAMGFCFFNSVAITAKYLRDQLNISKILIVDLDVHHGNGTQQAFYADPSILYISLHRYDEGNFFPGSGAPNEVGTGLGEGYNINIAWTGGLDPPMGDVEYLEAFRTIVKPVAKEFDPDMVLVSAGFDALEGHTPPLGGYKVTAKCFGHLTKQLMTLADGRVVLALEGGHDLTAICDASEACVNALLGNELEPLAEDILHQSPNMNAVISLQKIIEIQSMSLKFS

[2] = target: Protein deacetylase HDAC6 (Homo sapiens) (UniProt Q9UBN7); assay: Inhibition of HDAC6 (unknown origin) using Fluor de Lys substrate by fluorescence assay relative to control; outline: as §1
Chain of Protein deacetylase HDAC6 (Homo sapiens) (Q9UBN7 whole entry): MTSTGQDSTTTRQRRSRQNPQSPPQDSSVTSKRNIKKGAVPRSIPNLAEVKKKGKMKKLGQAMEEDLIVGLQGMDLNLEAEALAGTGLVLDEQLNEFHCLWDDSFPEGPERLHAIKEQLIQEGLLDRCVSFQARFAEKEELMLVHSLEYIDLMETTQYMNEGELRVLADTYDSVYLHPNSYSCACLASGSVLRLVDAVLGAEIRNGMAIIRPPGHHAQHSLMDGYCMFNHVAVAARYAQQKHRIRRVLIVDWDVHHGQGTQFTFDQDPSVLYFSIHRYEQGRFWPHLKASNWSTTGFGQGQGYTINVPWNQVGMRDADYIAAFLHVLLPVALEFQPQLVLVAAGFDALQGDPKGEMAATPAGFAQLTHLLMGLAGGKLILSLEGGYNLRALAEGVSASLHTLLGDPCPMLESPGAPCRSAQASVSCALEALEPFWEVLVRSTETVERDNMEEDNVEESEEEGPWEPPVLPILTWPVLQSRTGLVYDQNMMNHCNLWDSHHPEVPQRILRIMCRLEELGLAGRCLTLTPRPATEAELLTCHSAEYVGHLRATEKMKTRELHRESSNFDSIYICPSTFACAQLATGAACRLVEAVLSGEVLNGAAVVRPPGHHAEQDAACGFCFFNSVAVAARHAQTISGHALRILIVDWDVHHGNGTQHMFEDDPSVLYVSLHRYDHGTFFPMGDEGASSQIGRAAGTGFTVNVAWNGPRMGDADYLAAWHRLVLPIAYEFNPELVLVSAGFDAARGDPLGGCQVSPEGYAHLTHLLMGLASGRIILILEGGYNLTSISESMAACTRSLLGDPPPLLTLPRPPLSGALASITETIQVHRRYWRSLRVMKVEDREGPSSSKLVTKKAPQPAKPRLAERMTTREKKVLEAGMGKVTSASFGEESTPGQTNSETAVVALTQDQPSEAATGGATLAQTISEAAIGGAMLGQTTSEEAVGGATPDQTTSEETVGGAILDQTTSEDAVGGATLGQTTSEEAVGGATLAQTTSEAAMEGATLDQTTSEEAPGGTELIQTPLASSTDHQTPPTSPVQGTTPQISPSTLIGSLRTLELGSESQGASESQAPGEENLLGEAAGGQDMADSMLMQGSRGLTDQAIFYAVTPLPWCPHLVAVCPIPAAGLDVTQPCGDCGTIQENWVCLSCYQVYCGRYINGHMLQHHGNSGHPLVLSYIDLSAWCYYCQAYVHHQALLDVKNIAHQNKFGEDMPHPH

Histone deacetylase 11 = Histone deacetylase 11 (Homo sapiens, UniProt Q96DB2); assay: Inhibition of HDAC11 (unknown origin) using Fluor de Lys substrate by fluorescence assay relative to control; outline: as §1
Chain of Histone deacetylase 11 (Q96DB2 whole entry): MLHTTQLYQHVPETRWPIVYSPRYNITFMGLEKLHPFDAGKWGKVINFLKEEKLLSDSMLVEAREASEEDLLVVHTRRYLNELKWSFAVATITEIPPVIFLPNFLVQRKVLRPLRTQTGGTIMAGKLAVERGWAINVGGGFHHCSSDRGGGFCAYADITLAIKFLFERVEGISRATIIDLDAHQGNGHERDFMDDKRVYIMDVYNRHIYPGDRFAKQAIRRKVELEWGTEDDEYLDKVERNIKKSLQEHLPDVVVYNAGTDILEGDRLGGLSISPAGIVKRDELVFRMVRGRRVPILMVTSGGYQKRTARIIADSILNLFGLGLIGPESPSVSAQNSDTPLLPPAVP

HCT-116 = assay: Antiproliferative activity against human HCT116 assessed as reduction in cell viability measured after 72 hrs using alamar blue based fluorescence method; type: functional; settings: HCT-116, 72 h
Outline: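 HCT116 and MCF-7 grown in McCoy's 5A with 10% FBS and penicillin/streptomycin at 37 °C, 5% CO2. Cells plated in 96-well format and exposed to drug for 72 h. Alamar blue (1 mM solution) added, incubated 5–6 h, fluorescence read at 530/590 nm.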

Homo sapiens = species: Homo sapiens; assay: Selectivity index, ratio of IC50 of HDCA8 (unknown origin) to IC50 of HDCA1 (unknown origin)
HL-60 = assay: Potency index, ratio of IC50 of chidamide to IC50 of test compound against human HL60 cells; type: functional
CCRF-CEM = assay: Growth inhibition of human CCRF-CEM cells assessed as cell growth inhibition at 10 uM incubated for 48 hrs by sulforhodamine B assay; type: functional; settings: read-out: GI
K562 = assay: Growth inhibition of human K562 cells assessed as cell growth inhibition at 10 uM incubated for 48 hrs by sulforhodamine B assay; type: functional; settings: K562, 48 h, read-out: GI
RPMI-8226 = assay: Growth inhibition of human RPMI8226 cells assessed as cell growth inhibition at 10 uM incubated for 48 hrs by sulforhodamine B assay; type: functional; settings: RPMI-8226, 48 h, read-out: GI
A549 = assay: Growth inhibition of human A549 cells assessed as cell growth inhibition at 10 uM incubated for 48 hrs by sulforhodamine B assay; type: functional; settings: A549, 48 h, read-out: GI
HOP-62 = assay: Growth inhibition of human HOP62 cells assessed as cell growth inhibition at 10 uM incubated for 48 hrs by sulforhodamine B assay; type: functional; settings: HOP-62, 48 h, read-out: GI
NCI-H522 = assay: Growth inhibition of human NCI-H522 cells assessed as cell growth inhibition at 10 uM incubated for 48 hrs by sulforhodamine B assay; type: functional; settings: NCI-H522, 48 h, read-out: GI
SW-620 = assay: Growth inhibition of human SW620 cells assessed as cell growth inhibition at 10 uM incubated for 48 hrs by sulforhodamine B assay; type: functional; settings: SW-620, 48 h, read-out: GI
SF-268 = assay: Growth inhibition of human SF268 cells assessed as cell growth inhibition at 10 uM incubated for 48 hrs by sulforhodamine B assay; type: functional; settings: SF-268, 48 h, read-out: GI
SF-295 = assay: Growth inhibition of human SF295 cells assessed as cell growth inhibition at 10 uM incubated for 48 hrs by sulforhodamine B assay; type: functional; settings: SF-295, 48 h, read-out: GI
Malme-3M = assay: Growth inhibition of human MALME-3M cells assessed as cell growth inhibition at 10 uM incubated for 48 hrs by sulforhodamine B assay; type: functional; settings: read-out: GI
M14 = assay: Growth inhibition of human M14 cells assessed as cell growth inhibition at 10 uM incubated for 48 hrs by sulforhodamine B assay; type: functional; settings: M14, 48 h, read-out: GI
UACC-257 = assay: Growth inhibition of human UACC257 cells assessed as cell growth inhibition at 10 uM incubated for 48 hrs by sulforhodamine B assay; type: functional; settings: UACC-257, 48 h, read-out: GI
OVCAR-3 = assay: Growth inhibition of human OVCAR3 cells assessed as cell growth inhibition at 10 uM incubated for 48 hrs by sulforhodamine B assay; type: functional; settings: OVCAR-3, 48 h, read-out: GI
OVCAR-4 = assay: Growth inhibition of human OVCAR4 cells assessed as cell growth inhibition at 10 uM incubated for 48 hrs by sulforhodamine B assay; type: functional; settings: OVCAR-4, 48 h, read-out: GI
SK-OV-3 = assay: Growth inhibition of human SKOV3 cells assessed as cell growth inhibition at 10 uM incubated for 48 hrs by sulforhodamine B assay; type: functional; settings: SK-OV-3, 48 h, read-out: GI
Hs-578T = assay: Growth inhibition of human Hs 578T cells assessed as cell growth inhibition at 10 uM incubated for 48 hrs by sulforhodamine B assay; type: functional; settings: read-out: GI
MDA-MB-231 = assay: Growth inhibition of human MDA-MB-231 cells assessed as cell growth inhibition at 10 uM incubated for 48 hrs by sulforhodamine B assay; type: functional; settings: MDA-MB-231, 48 h, read-out: GI
[3] = Metabolic stability in human liver microsomes assessed as internal clearance at 1 uM preincubated for 10 mins followed by NADPH addition measured upto 60 mins by LC-MS/MS analysis; type: ADME, Microsome; settings: read-out: CLH
Outline: (§2)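 Liver microsomes from male SD rat, dog or human at 0.5 mg/mL in 100 mM potassium phosphate pH 7.4 with 1 μM compound. Prewarmed 37 °C 10 min, started with 1 mM NADPH. Stopped at 0, 5, 10, 20, 40, 60 min with cold methanol containing glibenclamide internal standard; supernatant by LC–MS/MS; T1/2 and CLint derived.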

[4] = Metabolic stability in rat liver microsomes assessed as internal clearance at 1 uM preincubated for 10 mins followed by NADPH addition measured upto 60 mins by LC-MS/MS analysis; type: ADME, Microsome; settings: read-out: CLH; outline: as §2
[5] = Terminal half life in Sprague-Dawley rat at 1 mg/kg, iv by LC-MS/MS analysis; type: ADME, organism-based; settings: in vivo, read-out: beta t1/2 (converted)
Outline: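 Male SD rats (199-214 g), three per route, single dose 1 mg/kg iv or 10 mg/kg po. Jugular blood (~200 μL) into heparinized tubes at set times; plasma by centrifugation, protein precipitation with acetonitrile containing verapamil and glibenclamide; drug measured by LC-MS/MS.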

[6] = AUC (0 to infinity) in Sprague-Dawley rat at 10 mg/kg, po by LC-MS/MS analysis; type: ADME, organism-based; parameters: dose 10 mg/kg, time infinity, route oral; settings: in vivo
Outline: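 Male SD rats, 199-214 g, three per route. Single iv dose of 1 mg/kg or oral dose of 10 mg/kg. About 200 μL blood drawn from the jugular vein into heparinized tubes at set times, then spun to plasma. 30 μL plasma precipitated with CH3CN containing verapamil and glibenclamide as internal standards. Plasma drug level measured by LC-MS/MS.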

[7] = AUC (0 to t) in Sprague-Dawley rat at 10 mg/kg, po by LC-MS/MS analysis; type: ADME, organism-based; settings: in vivo

Nc1cc(F)ccc1NC(=O)c1ccc(CNC(=O)/C=C2\NC(=O)c3ccccc32)cc1
IC50 (Histone deacetylase 3): 112 nM
inhibition [1]: inactive
inhibition [2]: inactive
IC50 (Histone deacetylase 11): 632 nM
IC50 (HCT-116): 432 nM
Ratio IC50 (Homo sapiens): 17
Ratio IC50 (HL-60): 5
inhibition of growth at 10 µM (CCRF-CEM): 84.5%
inhibition of growth at 10 µM (K562): 61.6%
inhibition of growth at 10 µM (RPMI-8226): 59.8%
inhibition of growth at 10 µM (A549): 12.2%
inhibition of growth at 10 µM (HOP-62): 29.9%
inhibition of growth at 10 µM (NCI-H522): 70.7%
inhibition of growth at 10 µM (SW-620): 40.1%
inhibition of growth at 10 µM (SF-268): 36%
inhibition of growth at 10 µM (SF-295): 16.2%
inhibition of growth at 10 µM (Malme-3M): 52.6%
inhibition of growth at 10 µM (M14): 29.4%
inhibition of growth at 10 µM (UACC-257): 36.6%
inhibition of growth at 10 µM (OVCAR-3): 42%
inhibition of growth at 10 µM (OVCAR-4): 21.3%
inhibition of growth at 10 µM (SK-OV-3): 29.5%
inhibition of growth at 10 µM (Hs-578T): 29.3%
inhibition of growth at 10 µM (MDA-MB-231): 22.4%
microsomal CLint at 1 µM [3]: 4.8 µL/min/mg
microsomal CLint at 1 µM [4]: 11.7 µL/min/mg
half-life [5]: 23.4 min
AUC(0-inf) [6]: 1740 ng·h/mL
AUC(0-t) [7]: 1710 ng·h/mL
